ChEMBL document CHEMBL1129379, “Heterocyclic ureas: inhibitors of acyl-CoA:cholesterol O-acyltransferase as hypocholesterolemic agents” (J Med Chem, 1996)

Tests used:
O-acyltransferase = O-acyltransferase (Oryctolagus cuniculus, UniProt G1SFD9); assay: Acyl coenzyme A:cholesterol acyltransferase 1 inhibition in vitro measured in rabbit intestinal microsomes; design: species or system Intestine
Canis familiaris = assay: Percent change in plasma cholesterol in dog at 3 mg/kg; type: functional, Canis lupus familiaris
In short: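 Cholesterol-fed female Beagle dogs given bulk drug in capsules before meals, daily for 1 week, at 3 mg/kg po. Plasma total cholesterol compared before and after treatment as percent change; paired two-tailed t-test, n = 6.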

Rattus norvegicus [1] = assay: Percent change in plasma TC in the chronic C-fed rat model of pre-established hypercholesterolemia. Dose at 10 mg/kg; type: functional
In short: (§1)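 Chronic rat model of pre-established hypercholesterolemia: 1 week on high-cholesterol diet, then compound dosed orally once daily for 1 week. Plasma total cholesterol, HDL-C and non-HDL-C expressed as percent change versus control; p < 0.05 flagged.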

[2] = molecular target: T1, Sterol O-acyltransferase 1 (Rattus norvegicus) (UniProt O70536); assay: Percent change in plasma TC in the chronic C-fed rat model of pre-established hypercholesterolemia. Dose at 30 mg/kg; type: functional, organism-based; design: dose 30 mg/kg; in short: as §1
T1 sequence (whole entry): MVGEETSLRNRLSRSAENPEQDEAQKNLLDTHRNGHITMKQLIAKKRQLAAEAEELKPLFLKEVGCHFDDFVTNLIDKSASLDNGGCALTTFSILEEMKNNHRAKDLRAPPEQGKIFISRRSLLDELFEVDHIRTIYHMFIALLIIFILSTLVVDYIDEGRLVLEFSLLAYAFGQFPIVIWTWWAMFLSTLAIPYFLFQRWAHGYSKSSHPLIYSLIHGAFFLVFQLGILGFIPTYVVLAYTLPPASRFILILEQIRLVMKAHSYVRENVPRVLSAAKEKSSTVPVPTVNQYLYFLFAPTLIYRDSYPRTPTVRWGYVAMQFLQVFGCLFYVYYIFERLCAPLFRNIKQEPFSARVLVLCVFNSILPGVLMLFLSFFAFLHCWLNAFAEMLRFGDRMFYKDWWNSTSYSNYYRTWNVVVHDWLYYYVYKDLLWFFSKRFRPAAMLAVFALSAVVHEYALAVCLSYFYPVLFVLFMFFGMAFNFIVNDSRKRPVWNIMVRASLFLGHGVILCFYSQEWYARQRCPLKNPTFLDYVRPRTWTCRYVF

Rattus norvegicus [3] = assay: Percent change in plasma TC in the chronic C-fed rat model of pre-established hypercholesterolemia. Dose at 3 mg/kg; type: functional; in short: as §1
[4] = molecular target: T1, Sterol O-acyltransferase 1 (Rattus norvegicus); assay: Percent change in plasma total cholesterol in an acute cholesterol-fed rat model of hypercholesterolemia, dose at 3 mg/kg; type: functional, organism-based; design: dose 3 mg/kg
[5] = molecular target: T1, Sterol O-acyltransferase 1 (Rattus norvegicus); assay: Percent change in plasma total cholesterol in an acute cholesterol-fed rat model of hypercholesterolemia, dose at 30 mg/kg; type: functional, organism-based; design: dose 30 mg/kg
Rattus norvegicus [6] = assay: Percent change in HDL-CDose at 10 mg/kg; type: functional; in short: as §1
Rattus norvegicus [7] = assay: Percent change in HDL-CDose at 30 mg/kg; type: functional; in short: as §1
Rattus norvegicus [8] = assay: Percent change in HDL-CDose at 3 mg/kg; type: functional; in short: as §1
Rattus norvegicus [9] = assay: Percent change in non-HDL-C Dose at 10 mg/kg; type: functional; in short: as §1
Rattus norvegicus [10] = assay: Percent change in non-HDL-C Dose at 30 mg/kg; type: functional; in short: as §1
Rattus norvegicus [11] = assay: Percent change in non-HDL-C Dose at 3 mg/kg; type: functional; in short: as §1

IC50 (O-acyltransferase): 0.012 µM
Delta TC [2]: -61%
Delta TC [4]: -56%
Delta TC [5]: -65%
Compound: CCCCCCCCCCCCCCN1NN=C(NC(=O)Nc2c(C(C)C)cccc2C(C)C)N1
Delta plasma cholesterol (Canis familiaris): -22%
Delta TC (Rattus norvegicus [1]): -53%
Delta TC (Rattus norvegicus [3]): -43%
Delta HDL-C (Rattus norvegicus [6]): 87%
Delta HDL-C (Rattus norvegicus [7]): 93%
Delta HDL-C (Rattus norvegicus [8]): 47%
Non-HDL-C (Rattus norvegicus [9]): -61%
Non-HDL-C (Rattus norvegicus [10]): -68%
Non-HDL-C (Rattus norvegicus [11]): -48%
